Reference: ChEMBL document CHEMBL1122467, “Hypolipidemic activity of phthalimide derivatives. 3. A comparison of phthalimide and 1,2-benzisothiazolin-3-one 1,1-dioxide derivatives to phthalimidine and 1,2-benzisothiazoline 1,1-dioxide congeners” (1983)

Tests used:
Assay type in all cases: functional
Mus musculus [1] = experiment: Hypolipidemic activity (14th day serum triglyceride) at 20 mg/kg in CF1 male mice
In short: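 Separate group of male CF1 mice (~25 g) dosed ip at 20 (mg/kg)/day for 14 days, injections at 11:00 a.m. Bled by tail vein on day 14 into nonheparinized microcapillary tubes, centrifuged 3 min for serum. Triglycerides (mg %) measured on duplicate 50-µL serum samples. Given as % control.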

Mus musculus [2] = experiment: Hypolipidemic activity (16th day serum cholesterol) at 20 mg/kg in CF1 male mice
In short: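 Male CF1 mice (~25 g), given 20 (mg/kg)/day ip at 11:00 a.m. On day 16, tail-vein blood collected between 8:00 and 9:30 a.m. in alkali-free nonheparinized microcapillaries and centrifuged 3 min. Serum cholesterol (mg %) from duplicate 25-µL nonhemolyzed samples by modified Liebermann-Burchard reaction. Reported as % control.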

Mus musculus [3] = experiment: Hypolipidemic activity (9th day serum cholesterol) at 20 mg/kg in CF1 male mice
In short: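 Male CF1 mice (~25 g), dosed intraperitoneally at 20 (mg/kg)/day at 11:00 a.m. Tail-vein blood taken on day 9 between 8:00 and 9:30 a.m. into alkali-free nonheparinized microcapillary tubes, spun 3 min for serum. Cholesterol (mg %) in duplicate 25-µL nonhemolyzed serum samples by modified Liebermann-Burchard reaction. Expressed as % control.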

| SMILES | Control (Mus musculus [1]) [%] | Control (Mus musculus [2]) [%] | Control (Mus musculus [3]) [%] |
| --- | --- | --- | --- |
| CC(=O)CCN1C(=O)c2ccccc2C1=O | <58 | <63 | <67 |
| CC(=O)CN1C(=O)c2ccccc2S1(=O)=O | 66 | 52 | 95 |
| O=C(O)CCN1C(=O)c2ccccc2C1=O | <58 | <55 | <74 |
| O=C1NCc2ccccc21 | 78 | 87 | 89 |
| O=C(O)CCCCCN1C(=O)c2ccccc2C1=O | 51 | 67 | 81 |
| O=C(O)CCCN1C(=O)c2ccccc2S1(=O)=O | 48 | 73 | 85 |
| CC(=O)CN1C(=O)c2ccccc2C1=O | <48 | <67 | 80 |
| O=C(O)CCCN1C(=O)c2ccccc2C1=O | 59 | 68 | 80 |
| O=C1NS(=O)(=O)c2ccccc21 [SACCHARIN] | 51 | 67 | 68 |
| O=C(O)CCCCN1C(=O)c2ccccc2C1=O | 54 | 77 | 83 |
| O=S1(=O)NCc2ccccc21 | 86 | 80 | 82 |
| CCCCN1Cc2ccccc2C1=O | 80 | 62 | 68 |
| O=C(O)CCCCN1C(=O)c2ccccc2S1(=O)=O | 44 | 68 | 96 |
| CCCCN1C(=O)c2ccccc2S1(=O)=O | 76 | 56 | 76 |
| O=C1NC(=O)c2ccccc21 [PHTHALIMIDE] | 44 | 57 | 63 |
| C=C(CN1C(=O)c2ccccc2S1(=O)=O)C(=O)O | 101 | 85 | 85 |
| CCCCCN1C(=O)c2ccccc2C1=O | 75 | 58 | 76 |
| O=C(O)CCN1C(=O)c2ccccc2S1(=O)=O | 67 | 47 | 96 |
| CC(=O)CCN1C(=O)c2ccccc2S1(=O)=O | 51 | 62 | 60 |
| CC(=O)CCN1Cc2ccccc2C1=O | <83 | <84 | 88 |
| O=C(O)CCN1Cc2ccccc2C1=O | 88 | 97 | 87 |
| CCCCCN1C(=O)c2ccccc2S1(=O)=O | 62 | 58 | 106 |
| CCOC(=O)CCN1C(=O)c2ccccc2S1(=O)=O | 61 | 71 | 97 |
| O=C(O)CCN1Cc2ccccc2S1(=O)=O | 76 | 59 | 73 |
| O=C(O)CCCCCN1C(=O)c2ccccc2S1(=O)=O | 55 | 76 | 90 |
| CC(=O)CCCN1C(=O)c2ccccc2C1=O | <59 | <63 | <71 |
| CC(=O)CCN1Cc2ccccc2S1(=O)=O | 78 | 81 | 87 |
| CCCCN1Cc2ccccc2S1(=O)=O | 76 | 68 | 71 |
| CC(=O)CCCN1C(=O)c2ccccc2S1(=O)=O | 77 | 77 | 73 |
| CCCCN1C(=O)c2ccccc2C1=O | 82 | <54 | <72 |
